Assay outcomes deposited in PubChem BioAssay by Sanford-Burnham Center for Chemical Genomics.
SENP1 inh: SENP1 (human) catalytic domain inhibition | Q9P0U3 | recombinant SENP1 catalytic domain, CyPet-SUMO1-YPet FRET cleavage | inhibition, % at 10 µM | 360,000 compounds, 0.21% hits | AID 624204;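 active = inhibition at least 30% at 10 µM, raw YFP signal under a set limit, fluorescence ratio 0.5 to 1.5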;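 note: 0% = enzyme with DMSO and 100% = no enzyme wells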
Target sequence (Q9P0U3 419-644 limits assumed): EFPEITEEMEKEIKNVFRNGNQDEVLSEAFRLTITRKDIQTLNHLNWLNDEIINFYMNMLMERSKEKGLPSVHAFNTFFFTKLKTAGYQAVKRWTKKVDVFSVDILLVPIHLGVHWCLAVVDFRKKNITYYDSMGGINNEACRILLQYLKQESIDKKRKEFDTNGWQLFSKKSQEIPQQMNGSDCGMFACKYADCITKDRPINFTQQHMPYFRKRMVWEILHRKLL
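Assay system – human recombinant His6-tagged SENP1 catalytic domain enzyme · Input – SENP1 enzyme, 20 pM final · Buffer or medium – Tris pH 8 buffer plus EDTA, NaCl, BME, BSA, NP40, catalase · Schedule – 50 min reaction at room temperature · Technique – FRET read of cyan and yellow fluorescence · Control set – no-enzyme wells low, DMSO-plus-enzyme wells high control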
SENP8 block-1: blocks the human protease SENP8 | Q96LD8 | purified SENP8, Z-RLRGG-aminoluciferin cleavage, luminescence | inhibition, % at 10 µM | 330,000 compounds, 1.2% hits | AID 2540; in the data active = inhibition above about 50%
Target sequence (Q96LD8 whole entry, looked up): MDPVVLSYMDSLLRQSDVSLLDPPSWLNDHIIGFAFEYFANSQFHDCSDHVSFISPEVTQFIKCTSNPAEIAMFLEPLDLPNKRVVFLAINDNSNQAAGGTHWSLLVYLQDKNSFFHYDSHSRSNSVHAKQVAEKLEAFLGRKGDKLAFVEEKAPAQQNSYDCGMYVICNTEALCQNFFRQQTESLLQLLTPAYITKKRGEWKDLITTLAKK
SENP6 inh: SENP6 protease inhibition; Recombinant SENP6 catalytic domain, aminoluciferin luminescence; inhibition, % at 10 µM; AID 2599; 330,000 compounds, 1.8% hits;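 active = inhibition above about 50% at the single tested dose, limit read from the data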;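 note: plate controls were DMSO wells with enzyme for no effect and DMSO wells lacking enzyme for full effect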
SENP7 block: inhibitors of human SENP7 protease. Q9BQF6. recombinant SENP7, Z-RLRGG-aminoluciferin luminescence, 40 min. inhibition, % at 5 µM. 330,000 compounds, 1.5% hits. AID 434973;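 active = inhibition above about 50% at the single test dose, limit read from the data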;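 note: plate controls were DMSO with enzyme for no effect and no enzyme buffer wells for full effect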
SENP8 block-2: SENP8 (human) protease inhibition | Q96LD8 | recombinant SENP8, Nedd8 substrate fluorescence | inhibition, % at 20 µM | 360,000 compounds, 0.64% hits; in the data active = inhibition mostly above about 40%, no sharp cut-off; inactive = mostly below about 27%
SENP8 conf: confirmation of human SENP8 protease inhibitors. 1,400 compounds, 15% hits. purified SENP8, Nedd8-AMC/pro-Nedd8 cleavage fluorescence, 30 min. shares compounds with SENP8 block-2. inhibition, % at 25 µM; in the data active = inhibition mostly above about 39%, no sharp cut-off; inactive = mostly below about 34%
* = called active by the depositor; i = inactive; · = no result shown. Shown are actives, neighbours in structure and some others; about 2.5% of the full set was active somewhere.

SMILES	SENP1 inh	SENP8 block-1	SENP6 inh	SENP7 block	SENP8 block-2	SENP8 conf
Cc1[nH][nH]c(=O)c1C(c1c(C)[nH][nH]c1=O)c1cn(Cc2ccc(Cl)c(Cl)c2)c2ccccc12	-4.3	·	·	·	72.8*	68.3*
CCOC(=O)c1nc(NNC(=O)c2ccc([N+](=O)[O-])cc2)sc1C	0.4	-1.6	20.0	4.9	41.0*	2.3
COc1ccccc1CN1CN(S(=O)(=O)c2ccccc2)c2nc3ccccc3nc21	-1.6	0.9	-25.1	3.1	-69.1	·
Cn1c(NNC(=O)c2c(F)cccc2F)cc(=O)n(C)c1=O	-111.0	6.5	-9.7	7.5	48.2*	47.8*
CC(C)(C)c1ccc2c(c1)OC(C(=O)N/N=C/c1ccc([N+](=O)[O-])o1)CO2 (centres undefined)	-50.0	2.2	1.5	9.7	44.4*	15.1
CC(NC(=O)COC(=O)C1CCCCC1)c1ccccc1 (centres undefined)	4.6	0.2	-4.3	2.1	9.7	·
CCCCNC(=O)C1(C)CCN1C(=O)c1ccc(OC)c(C(F)(F)F)c1 (centres undefined)	-1.3	·	·	·	10.0	·
Cc1cc(C(=O)N/N=C/c2ccc([N+](=O)[O-])s2)c2ccccc2n1	-6.1	8.0	31.9	0.1	46.3*	28.5
Cc1ccc(-c2cn(-c3ccccc3F)c(=S)[nH]2)cc1	-1.3	-3.5	-7.1	6.4	10.6	·
Cc1c(F)cccc1NS(=O)(=O)c1ccc(N2CCCC2=O)cc1	-6.3	·	·	·	9.1	·
[O-]C1=N/[N+](=C/c2ccccc2Cl)CC1	-0.3	-8.4	-10.5	-6.2	50.2*	34.1
C(=N\NC1=Nc2cccc3cccc1c23)/c1cccnc1	-21.2	-6.3	5.1	2.2	51.4*	26.9
CN1CCSc2ccc(C(=O)Nc3ccc(Cl)cc3)cc21	-14.4	-17.5	-27.5	4.6	-424.4	·
COC(=O)CCC(=O)OC1(C)C(=O)C=C2C=C3CCCN3C=C2C1=O (centres undefined)	-15.0	6.4	10.9	3.3	53.4*	47.0*
CC(=O)c1ccc(NC(=O)c2cc3ccccc3o2)cc1	0.4	-18.5	-3.7	2.7	7.6	·
Cn1c(N)c(C(=O)COC(=O)CSc2ccc(Cl)cc2)c(=O)n(C)c1=O	1.9	-4.9	-13.2	1.4	13.7	·
Cc1ccc(N2CCN(S(=O)(=O)c3ccc4c(c3)NC(=O)C(C)C(=O)N4)CC2C)cc1 (centres undefined)	3.3	5.2	9.1	-2.7	6.0	·
Cc1csc(NC(=O)CSc2nc(C(C)C)nc3ccccc23)n1	2.9	4.9	-0.4	0.4	7.9	·
CC1=NCCN1S(=O)(=O)c1cc(Cl)ccc1Cl	1.1	-3.0	-7.9	-7.6	47.7*	9.2
O=C(c1cccc(S(=O)(=O)N2CCCC2)c1)N1CCN(Cc2ccccc2)CC1	-0.4	-12.8	-16.8	-10.2	10.2	·
COc1cc(C(=O)Nc2sc3c(c2C#N)CCN(C(C)=O)C3)cc(OC)c1OC	-35.1	11.2	17.8	10.7	-388.4	·
O=C(N/N=C/c1cc([N+](=O)[O-])ccc1Cl)c1cc(-c2ccccc2)nc2ccccc12	0.9	-4.4	-21.5	-4.0	41.4*	-4.5
COc1cc(/C=N/Nc2cccc3cccnc23)cc(OC)c1O	-59.4	-2.8	10.1	-4.7	-45.9	·
COc1cccc(/C=N/NC(=O)CNC(=O)/C=C\c2ccccc2)c1O	-3.1	10.2	8.8	13.8	-72.0	·
CC(C)[C@H](Nc1ccc(C(F)(F)F)cc1[N+](=O)[O-])C(=O)O	4.3	1.6	-9.6	4.9	40.9*	21.5
COc1ccc(/C=N/NS(=O)(=O)c2ccccc2)cc1OC(=O)c1ccc(C)cc1	1.1	-3.6	-2.8	-3.0	41.2*	28.5
Cc1cc(C)nc(NNS(=O)(=O)c2ccc(F)c(Cl)c2)n1	3.2	-1.5	-8.8	3.4	35.7*	14.0
Cc1cc(-c2nc3ccccc3s2)ccc1N	-27.7	·	·	·	i	·
Cc1ccc(C(=O)N2C(=S)C(c3ccc(F)cc3)=NC23CCN(C)CC3)cc1	4.1	-18.4	-5.7	-0.3	66.0*	58.2*
